Data as given in ChEMBL document CHEMBL1147441, “A new series of potent oxindole inhibitors of CDK2” (Bioorg Med Chem Lett, 2004).

Assays:
SW480 [1] = assay: Percent inhibition of SW480 cell growth in S phase at 0 nm concentration in FACS cell cycle after 24 hr of treatment; assay type: functional, Homo sapiens
How it was run: (§1)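 SW480 cells were exposed to compound for 4, 16 or 24 h. Cells were fixed in 70% ethanol, pelleted for 1 min at 3000g at 25 °C and washed once in PBS. They were then treated with ribonuclease for 15 min at 37 °C and stained with propidium iodide for 30 min at room temperature. Flow cytometry gave the % of cells in G0-G1, S, G2-M and subG0, and the G2/G1 ratio.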

SW480 [2] = assay: Percent inhibition of SW480 cell growth in G2-M phase at 270 nm concentration in FACS cell cycle after 16 hr of treatment; assay type: functional, Homo sapiens; how it was run: as §1
[3] = Inhibition ratio of G2 and G1 phase cellular fractions of SW480 cells treated with compound at 0 nM concentration at 16 h; assay type: functional; how it was run: as §1
[4] = Inhibition ratio of G2 and G1 phase cellular fractions of SW480 cells treated with compound at 270 nM concentration at 24 h; assay type: functional; how it was run: as §1
SW480 [5] = assay: Percent inhibition of SW480 cell growth in G0-G1 phase at 92 nm concentration in FACS cell cycle after 24 hr of treatment; assay type: functional, Homo sapiens; how it was run: as §1
SW480 [6] = assay: Percent inhibition of SW480 cell growth in sub G0 phase at 0 nm concentration in FACS cell cycle after 4 hr of treatment; assay type: functional, Homo sapiens; how it was run: as §1
SW480 [7] = assay: Percent inhibition of SW480 cell growth in G0-G1 phase at 270 nm concentration in FACS cell cycle after 24 hr of treatment; assay type: functional, Homo sapiens; how it was run: as §1
SW480 [8] = assay: Percent inhibition of SW480 cell growth in G0-G1 phase at 270 nm concentration in FACS cell cycle after 4 hr of treatment; assay type: functional, Homo sapiens; how it was run: as §1
MDA-MB-435 = assay: In vitro inhibition of MDA MB 435 (human breast cancer) cell proliferation.; assay type: functional, cell-based
How it was run: (§2)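 MTT-based proliferation assay run on tumour cells. IC50 values were taken from a single experiment.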

SW480 [9] = assay: Percent inhibition of SW480 cell growth in G2-M phase at 92 nm concentration in FACS cell cycle after 4 hr of treatment; assay type: functional, Homo sapiens; how it was run: as §1
[10] = Inhibition ratio of G2 and G1 phase cellular fractions of SW480 cells treated with compound at 270 nM concentration at 16 h; assay type: functional; how it was run: as §1
SW480 [11] = assay: Percent inhibition of SW480 cell growth in sub G0 phase at 0 nm concentration in FACS cell cycle after 24 hr of treatment; assay type: functional, Homo sapiens; how it was run: as §1
SW480 [12] = assay: Percent inhibition of SW480 cell growth in S phase at 270 nm concentration in FACS cell cycle after 24 hr of treatment; assay type: functional, Homo sapiens; how it was run: as §1
SW480 [13] = assay: Percent inhibition of SW480 cell growth in G2-M phase at 0 nm concentration in FACS cell cycle after 4 hr of treatment; assay type: functional, Homo sapiens; how it was run: as §1
[14] = target: Cyclin-dependent kinase 2/cyclin E (Homo sapiens, UniProt P24941); assay: In vitro inhibition of recombinant Cyclin Dependent Kinase-2/Cyclin E.; assay type: protein-complex assay
SW480 [15] = assay: Percent inhibition of SW480 cell growth in S phase at 92 nm concentration in FACS cell cycle after 24 hr of treatment; assay type: functional, Homo sapiens; how it was run: as §1
SW480 [16] = assay: Percent inhibition of SW480 cell growth in G0-G1 phase at 0 nm concentration in FACS cell cycle after 24 hr of treatment; assay type: functional, Homo sapiens; how it was run: as §1
SW480 [17] = assay: Percent inhibition of SW480 cell growth in sub G0 phase at 0 nm concentration in FACS cell cycle after 16 hr of treatment; assay type: functional, Homo sapiens; how it was run: as §1
SW480 [18] = assay: Percent inhibition of SW480 cell growth in G0-G1 phase at 0 nm concentration in FACS cell cycle after 16 hr of treatment; assay type: functional, Homo sapiens; how it was run: as §1
SW480 [19] = assay: Percent inhibition of SW480 cell growth in G0-G1 phase at 92 nm concentration in FACS cell cycle after 16 hr of treatment; assay type: functional, Homo sapiens; how it was run: as §1
SW480 [20] = assay: Percent inhibition of SW480 cell growth in sub G0 phase at 92 nm concentration in FACS cell cycle after 16 h of treatment; assay type: functional, Homo sapiens; how it was run: as §1
SW480 [21] = assay: Percent inhibition of SW480 cell growth in G0-G1 phase at 92 nm concentration in FACS cell cycle after 4 hr of treatment; assay type: functional, Homo sapiens; how it was run: as §1
SW480 [22] = assay: Percent inhibition of SW480 cell growth in G2-M phase at 270 nm concentration in FACS cell cycle after 4 hr of treatment; assay type: functional, Homo sapiens; how it was run: as §1
[23] = Inhibition ratio of G2 and G1 phase cellular fractions of SW480 cells treated with compound at 92 nM concentration at 4 h; assay type: functional; how it was run: as §1
[24] = Inhibition ratio of G2 and G1 phase cellular fractions of SW480 cells treated with compound at 92 nM concentration at 24 h; assay type: functional; how it was run: as §1
SW480 [25] = assay: Percent inhibition of SW480 cell growth in G0-G1 phase at 0 nm concentration in FACS cell cycle after 4 hr of treatment; assay type: functional, Homo sapiens; how it was run: as §1
SW480 [26] = assay: Percent inhibition of SW480 cell growth in S phase at 92 nm concentration in FACS cell cycle after 16 hr of treatment; assay type: functional, Homo sapiens; how it was run: as §1
SW480 [27] = assay: Percent inhibition of SW480 cell growth in sub G0 phase at 270 nm concentration in FACS cell cycle after 4 hr of treatment; assay type: functional, Homo sapiens; how it was run: as §1
SW480 [28] = assay: Percent inhibition of SW480 cell growth in G2-M phase at 0 nm concentration in FACS cell cycle after 16 hr of treatment; assay type: functional, Homo sapiens; how it was run: as §1
SW480 [29] = assay: Percent inhibition of SW480 cell growth in sub G0 phase at 270 nm concentration in FACS cell cycle after 16 hr of treatment; assay type: functional, Homo sapiens; how it was run: as §1
[30] = Inhibition ratio of G2 and G1 phase cellular fractions of SW480 cells treated with compound at 0 nM concentration at 24 h; assay type: functional; how it was run: as §1
SW480 [31] = assay: Percent inhibition of SW480 cell growth in G2-M phase at 0 nm concentration in FACS cell cycle after 24 hr of treatment; assay type: functional, Homo sapiens; how it was run: as §1
SW480 [32] = assay: Percent inhibition of SW480 cell growth in sub G0 phase at 92 nm concentration in FACS cell cycle after 4 hr of treatment; assay type: functional, Homo sapiens; how it was run: as §1
SW480 [33] = assay: Percent inhibition of SW480 cell growth in G0-G1 phase at 270 nm concentration in FACS cell cycle after 16 hr of treatment; assay type: functional, Homo sapiens; how it was run: as §1
SW480 [34] = assay: Percent inhibition of SW480 cell growth in sub G0 phase at 92 nm concentration in FACS cell cycle after 24 hr of treatment; assay type: functional, Homo sapiens; how it was run: as §1
SW480 [35] = assay: Percent inhibition of SW480 cell growth in S phase at 270 nm concentration in FACS cell cycle after 16 hr of treatment; assay type: functional, Homo sapiens; how it was run: as §1
SW480 [36] = assay: Percent inhibition of SW480 cell growth in S phase at 0 nm concentration in FACS cell cycle after 4 h of treatment; assay type: functional, Homo sapiens; how it was run: as §1
[37] = Inhibition ratio of G2 and G1 phase cellular fractions of SW480 cells treated with compound at 92 nM concentration at 16 h; assay type: functional; how it was run: as §1
[38] = Inhibition ratio of G2 and G1 phase cellular fractions of SW480 cells treated with compound at 0 nM concentration at 4 h; assay type: functional; how it was run: as §1
SW480 [39] = assay: Percent inhibition of SW480 cell growth in S phase at 270 nm concentration in FACS cell cycle after 4 hr of treatment; assay type: functional, Homo sapiens; how it was run: as §1
SW480 [40] = assay: Percent inhibition of SW480 cell growth in S phase at 92 nm concentration in FACS cell cycle after 4 hr of treatment; assay type: functional, Homo sapiens; how it was run: as §1
SW480 [41] = assay: Percent inhibition of SW480 cell growth in S phase at 0 nm concentration in FACS cell cycle after 16 hr of treatment; assay type: functional, Homo sapiens; how it was run: as §1
SW480 [42] = assay: Percent inhibition of SW480 cell growth in G2-M phase at 92 nm concentration in FACS cell cycle after 16 hr of treatment; assay type: functional, Homo sapiens; how it was run: as §1
SW480 [43] = assay: Percent inhibition of SW480 cell growth in G2-M phase at 270 nm concentration in FACS cell cycle after 24 h of treatment; assay type: functional, Homo sapiens; how it was run: as §1
SW480 [44] = assay: Percent inhibition of SW480 cell growth in sub G0 phase at 270 nm concentration in FACS cell cycle after 24 h of treatment; assay type: functional, Homo sapiens; how it was run: as §1
SW480 [45] = assay: In vitro inhibition of SW480 (human colon cancer) cell proliferation.; assay type: functional, cell-based; how it was run: as §2
[46] = Inhibition ratio of G2 and G1 phase cellular fractions of SW480 cells treated with compound at 270 nM concentration at 4 h; assay type: functional; how it was run: as §1
SW480 [47] = assay: Percent inhibition of SW480 cell growth in G2-M phase at 92 nm concentration in FACS cell cycle after 24 hr of treatment; assay type: functional, Homo sapiens; how it was run: as §1

COc1cc[nH]c1/C=C1\C(=O)Nc2ccc(F)c(C#CC3(O)CCNCC3)c21.Cl
S (SW480 [1]): 32.7%
G2/M (SW480 [2]): 38.44%
Ratio [3]: 1.95%
Ratio [4]: 1.94%
G0/G1 (SW480 [5]): 54.68%
SubG0 (SW480 [6]): 13.29%
G0/G1 (SW480 [7]): 50%
G0/G1 (SW480 [8]): 43.9%
IC50 (MDA-MB-435): 110 nM
G2/M (SW480 [9]): 18.36%
Ratio [10]: 1.94%
SubG0 (SW480 [11]): 11.85%
S (SW480 [12]): 14.54%
G2/M (SW480 [13]): 18.42%
IC50 [14]: 6 nM
S (SW480 [15]): 30.15%
G0/G1 (SW480 [16]): 52.41%
SubG0 (SW480 [17]): 11.29%
G0/G1 (SW480 [18]): 46.55%
G0/G1 (SW480 [19]): 55.84%
SubG0 (SW480 [20]): 13.52%
G0/G1 (SW480 [21]): 52.49%
G2/M (SW480 [22]): 21.8%
Ratio [23]: 1.95%
Ratio [24]: 1.96%
G0/G1 (SW480 [25]): 49.25%
S (SW480 [26]): 28.43%
SubG0 (SW480 [27]): 14.47%
G2/M (SW480 [28]): 14.84%
SubG0 (SW480 [29]): 43.52%
Ratio [30]: 1.95%
G2/M (SW480 [31]): 14.89%
SubG0 (SW480 [32]): 11.17%
G0/G1 (SW480 [33]): 47.74%
SubG0 (SW480 [34]): 11.67%
S (SW480 [35]): 13.82%
S (SW480 [36]): 32.33%
Ratio [37]: 1.96%
Ratio [38]: 1.94%
S (SW480 [39]): 34.26%
S (SW480 [40]): 29.14%
S (SW480 [41]): 38.61%
G2/M (SW480 [42]): 15.72%
G2/M (SW480 [43]): 35.45%
SubG0 (SW480 [44]): 46.86%
IC50 (SW480 [45]): 92 nM
Ratio [46]: 1.95%
G2/M (SW480 [47]): 15.16%
